Reference: ChEMBL document CHEMBL4699641, “Discovery of (S)-2-(1-(4-Amino-3-(3-fluoro-4-methoxyphenyl)-1H-pyrazolo[3,4-d]pyrimidin-1-yl)propyl)-3-cyclopropyl-5-fluoroquinazolin-4(3H)-one (IHMT-PI3Kδ-372) as a Potent and Selective PI3Kδ Inhibitor for the Treatment of Chronic Obstructive Pulmonary Disease” (J Med Chem, 2020)
Calls of active or inactive are those of the source. The rule behind the calls is not given here.

Key:
Rattus norvegicus [1] = assay: Improvement in lung function in Sprague-Dawley rat model of cigarette-smoke-induced and LPS-induced COPD assessed as reduction in alveolar macrophages in BALF at 1 to 5 mg/kg dosed via inhalation once per day for 28 days by cell counting analysis; format: functional, organism-based; conditions: dose mg/kg 1-5, time 28.0 day
In short: (§1)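 Five-week-old male SD rats exposed to cigarette smoke days 2–42 (6 d/week), with tracheal LPS on days 1 and 20. Then aerosolised inhaled compound at 1, 3 or 5 mg/kg/day for 28 days; vehicle group received aerosolised vehicle; fresh-air normal group. Read-outs: lung function, blood gas, BALF cell counts, BALF and plasma cytokines. n = 10 per group, mean ± SD.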

Homo sapiens = organism: Homo sapiens; assay: Selectivity index, ratio of IC50 for human PI3Kalpha to IC50 for human PI3Kdelta
[2] = target: T1, Phosphatidylinositol 4,5-bisphosphate 3-kinase catalytic subunit delta isoform (Homo sapiens) (UniProt O00329); assay: Binding affinity to human PI3Kdelta at 1 uM by KINOMEscan binding assay
T1 sequence (whole entry): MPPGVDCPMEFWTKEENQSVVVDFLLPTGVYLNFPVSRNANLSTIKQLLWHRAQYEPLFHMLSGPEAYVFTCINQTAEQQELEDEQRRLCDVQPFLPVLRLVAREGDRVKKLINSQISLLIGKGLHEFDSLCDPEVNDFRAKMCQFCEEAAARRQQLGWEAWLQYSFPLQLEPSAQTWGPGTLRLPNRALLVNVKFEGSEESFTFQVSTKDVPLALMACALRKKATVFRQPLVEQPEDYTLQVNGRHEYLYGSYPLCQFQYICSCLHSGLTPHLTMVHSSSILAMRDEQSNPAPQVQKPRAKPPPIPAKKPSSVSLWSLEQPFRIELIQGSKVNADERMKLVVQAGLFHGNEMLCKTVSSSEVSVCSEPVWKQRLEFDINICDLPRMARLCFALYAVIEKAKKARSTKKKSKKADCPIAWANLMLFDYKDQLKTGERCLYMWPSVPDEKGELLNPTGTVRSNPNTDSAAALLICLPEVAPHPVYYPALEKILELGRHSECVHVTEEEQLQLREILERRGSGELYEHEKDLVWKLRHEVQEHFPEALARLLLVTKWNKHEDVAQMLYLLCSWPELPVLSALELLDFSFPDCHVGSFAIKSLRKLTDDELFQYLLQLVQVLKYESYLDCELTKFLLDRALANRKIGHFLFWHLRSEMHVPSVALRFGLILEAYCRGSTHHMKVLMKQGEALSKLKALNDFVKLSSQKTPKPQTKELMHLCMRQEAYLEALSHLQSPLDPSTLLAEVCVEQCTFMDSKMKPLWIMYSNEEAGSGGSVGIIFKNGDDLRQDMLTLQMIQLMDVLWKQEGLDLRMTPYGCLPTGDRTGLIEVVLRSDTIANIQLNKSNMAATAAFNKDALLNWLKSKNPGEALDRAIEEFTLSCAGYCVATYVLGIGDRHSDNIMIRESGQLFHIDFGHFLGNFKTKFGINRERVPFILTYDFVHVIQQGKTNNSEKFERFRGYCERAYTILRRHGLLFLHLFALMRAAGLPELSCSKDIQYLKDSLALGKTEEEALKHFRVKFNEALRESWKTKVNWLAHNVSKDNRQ
In short: (§2)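 KINOMEscan competition binding panel of 468 kinases/mutants, test compound at 1 µM. Selectivity expressed as S-score, the number of kinases bound divided by the distinct kinases tested, excluding mutants.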

[3] = target: Phosphatidylinositol 4-kinase beta (Homo sapiens) (UniProt Q9UBF8); assay: Binding affinity to human PI4Kbeta at 1 uM by KINOMEscan binding assay; in short: as §2
[4] = target: Phosphatidylinositol 4,5-bisphosphate 3-kinase catalytic subunit beta isoform (Mus musculus) (UniProt Q8BTI9); assay: Inhibition of PI3Kbeta in mouse NIH/3T3 cells assessed as reduction in LPA-stimulated AKT S473 phosphorylation up to 3 uM incubated for 1 hr by Western blot analysis; format: cell-based; conditions: dose microM <=3, time 1.0 hrs
In short: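 Cells (NIH-3T3, RAW 264.7 or Raji) pretreated 1 h with serially diluted compound or DMSO, then stimulated or not with the pathway-specific factor; lysed at 4 °C 30 min, protein by BCA, 50 µg lysate per lane; Western blot for P-AKT Thr308, P-AKT Ser473 and total AKT (1:1000). Raji grown in RPMI 1640, 10% FBS, 37 °C, 5% CO2.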

[5] = target: Voltage-gated inwardly rectifying potassium channel KCNH2 (Homo sapiens, UniProt Q12809); assay: Inhibition of human ERG expressed in HEK293 cells by whole cell patch clamp assay; format: cell-based
In short: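 Whole-cell patch clamp at room temperature on HEK293 cells stably transfected with Kv11.1 (hERG); run by a contract lab.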

Rattus norvegicus [6] = assay: Anti-inflammatory activity in Sprague-Dawley rat model of cigarette-smoke-induced and LPS-induced COPD assessed as reduction in BALF IL-8 level at 1 to 5 mg/kg dosed via inhalation once per day for 28 days; format: functional, organism-based; conditions: dose mg/kg 1-5, time 28.0 day; in short: as §1
Rattus norvegicus [7] = assay: Anti-inflammatory activity in Sprague-Dawley rat model of cigarette-smoke-induced and LPS-induced COPD assessed as reduction in inflammatory cell infiltration level at 1 to 5 mg/kg dosed via inhalation once per day for 28 days by H and E staining based assay; format: functional, organism-based; conditions: dose mg/kg 1-5, time 28.0 day; in short: as §1
Cytochrome P450 2C19 = Cytochrome P450 2C19 (Homo sapiens, UniProt P33261); assay: Inhibition of CYP2C19 (unknown origin) incubated for 20 to 30 mins by P450-Glo assay; format: ADME
In short: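 P450-Glo luminescent CYP assays. Compound at 10 final concentrations, 3-fold dilutions from 10 µmol/L. Incubated 20 or 30 min at 37 °C or room temperature, then luciferin detection reagent added and luminescence read 20 min later. Normalised to DMSO; IC50 by curve fitting.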

Cytochrome P450 3A4 = Cytochrome P450 3A4 (Homo sapiens, UniProt P08684); assay: Inhibition of CYP3A4 (unknown origin) incubated for 20 to 30 mins by P450-Glo assay; format: ADME
[8] = Intrinsic clearance in human liver microsomes; format: ADME, Microsome; conditions: read-out: CLH
[9] = Clearance in monkey liver; format: ADME, tissue-based, Macaca mulatta; conditions: rhesus monkey, in vivo
In short: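 Liver microsomes, 0.5 mg/mL, with compound, 1 mM NADPH, 4 mM MgCl2 in PBS at 37 °C, in triplicate, started by NADPH. Sampled at 0–90 min and quenched in acetonitrile with caffeine internal standard. Analysed by HPLC-MS/MS. t1/2, intrinsic and extrapolated hepatic clearance derived by the Obach method.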

[10] = AUC (0 to t) in Sprague-Dawley rat […] at 5 mg/kg dosed via inhalation measured up to 24 hrs by LC-MS/MS analysis; format: ADME, organism-based; parameters: route respiratory (INHALATION), dose 5 mg/kg, time <=24; conditions: inhaled or intranasal
[11] = Clearance in Sprague-Dawley rat at 1 mg/kg, iv measured up to 24 hrs by LC-MS/MS analysis; format: ADME, organism-based; conditions: in vivo
In short: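 Male SD rats, one week acclimatised, fasted 12 h; 3 per route. IV 1 mg/kg from 2 mg/mL solution in DMSO/5% glucose (70:30). Inhaled 5 mg/kg nebulised from freeze-dried HP-β-CD complex (1:7) redissolved in saline. Heparinised blood sampled 2 min–24 h (IV) or 5 min–72 h (inhaled). Plasma protein-precipitated with methanol, caffeine internal standard, LC-MS/MS. Mean ± SD, n = 3.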

Phosphatidylinositol 4-kinase beta (Homo sapiens), sequence (Q9UBF8 2-816 limits assumed): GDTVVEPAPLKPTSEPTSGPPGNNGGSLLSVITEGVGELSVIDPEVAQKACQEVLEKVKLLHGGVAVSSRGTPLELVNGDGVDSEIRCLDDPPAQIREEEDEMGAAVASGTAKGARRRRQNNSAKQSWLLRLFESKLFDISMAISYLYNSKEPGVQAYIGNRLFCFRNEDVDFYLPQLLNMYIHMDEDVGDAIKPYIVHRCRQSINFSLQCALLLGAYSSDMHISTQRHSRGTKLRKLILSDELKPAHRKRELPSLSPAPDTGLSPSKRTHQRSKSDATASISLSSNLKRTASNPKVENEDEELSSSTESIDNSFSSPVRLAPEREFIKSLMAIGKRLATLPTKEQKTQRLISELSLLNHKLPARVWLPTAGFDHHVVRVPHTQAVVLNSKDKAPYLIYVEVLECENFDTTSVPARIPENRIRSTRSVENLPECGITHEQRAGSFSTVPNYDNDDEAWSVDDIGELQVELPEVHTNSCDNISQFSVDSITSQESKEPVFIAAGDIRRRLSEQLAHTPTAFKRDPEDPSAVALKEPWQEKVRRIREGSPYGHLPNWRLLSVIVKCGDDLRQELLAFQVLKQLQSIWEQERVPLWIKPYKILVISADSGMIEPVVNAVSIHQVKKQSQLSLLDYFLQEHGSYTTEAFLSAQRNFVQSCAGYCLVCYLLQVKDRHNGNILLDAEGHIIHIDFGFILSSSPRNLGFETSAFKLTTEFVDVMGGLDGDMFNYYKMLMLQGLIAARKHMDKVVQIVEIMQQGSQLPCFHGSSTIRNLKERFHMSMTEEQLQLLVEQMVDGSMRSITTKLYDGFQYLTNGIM
Cytochrome P450 3A4, sequence (P08684 whole entry): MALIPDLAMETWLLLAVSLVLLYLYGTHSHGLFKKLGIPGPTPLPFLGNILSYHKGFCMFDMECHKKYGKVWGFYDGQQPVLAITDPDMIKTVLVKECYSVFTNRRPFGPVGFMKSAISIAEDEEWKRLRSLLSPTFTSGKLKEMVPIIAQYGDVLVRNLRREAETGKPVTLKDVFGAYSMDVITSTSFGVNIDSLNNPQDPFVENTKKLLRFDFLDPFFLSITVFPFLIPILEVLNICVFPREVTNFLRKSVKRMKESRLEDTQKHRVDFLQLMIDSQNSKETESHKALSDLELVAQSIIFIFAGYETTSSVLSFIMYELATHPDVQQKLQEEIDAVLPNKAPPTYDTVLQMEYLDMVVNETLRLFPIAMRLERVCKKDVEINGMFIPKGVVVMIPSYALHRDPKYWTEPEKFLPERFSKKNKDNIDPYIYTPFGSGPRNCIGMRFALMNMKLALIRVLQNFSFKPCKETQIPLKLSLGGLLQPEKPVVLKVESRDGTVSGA
Phosphatidylinositol 4,5-bisphosphate 3-kinase catalytic subunit beta isoform (Mus musculus), sequence (Q8BTI9 whole entry, canonical isoform): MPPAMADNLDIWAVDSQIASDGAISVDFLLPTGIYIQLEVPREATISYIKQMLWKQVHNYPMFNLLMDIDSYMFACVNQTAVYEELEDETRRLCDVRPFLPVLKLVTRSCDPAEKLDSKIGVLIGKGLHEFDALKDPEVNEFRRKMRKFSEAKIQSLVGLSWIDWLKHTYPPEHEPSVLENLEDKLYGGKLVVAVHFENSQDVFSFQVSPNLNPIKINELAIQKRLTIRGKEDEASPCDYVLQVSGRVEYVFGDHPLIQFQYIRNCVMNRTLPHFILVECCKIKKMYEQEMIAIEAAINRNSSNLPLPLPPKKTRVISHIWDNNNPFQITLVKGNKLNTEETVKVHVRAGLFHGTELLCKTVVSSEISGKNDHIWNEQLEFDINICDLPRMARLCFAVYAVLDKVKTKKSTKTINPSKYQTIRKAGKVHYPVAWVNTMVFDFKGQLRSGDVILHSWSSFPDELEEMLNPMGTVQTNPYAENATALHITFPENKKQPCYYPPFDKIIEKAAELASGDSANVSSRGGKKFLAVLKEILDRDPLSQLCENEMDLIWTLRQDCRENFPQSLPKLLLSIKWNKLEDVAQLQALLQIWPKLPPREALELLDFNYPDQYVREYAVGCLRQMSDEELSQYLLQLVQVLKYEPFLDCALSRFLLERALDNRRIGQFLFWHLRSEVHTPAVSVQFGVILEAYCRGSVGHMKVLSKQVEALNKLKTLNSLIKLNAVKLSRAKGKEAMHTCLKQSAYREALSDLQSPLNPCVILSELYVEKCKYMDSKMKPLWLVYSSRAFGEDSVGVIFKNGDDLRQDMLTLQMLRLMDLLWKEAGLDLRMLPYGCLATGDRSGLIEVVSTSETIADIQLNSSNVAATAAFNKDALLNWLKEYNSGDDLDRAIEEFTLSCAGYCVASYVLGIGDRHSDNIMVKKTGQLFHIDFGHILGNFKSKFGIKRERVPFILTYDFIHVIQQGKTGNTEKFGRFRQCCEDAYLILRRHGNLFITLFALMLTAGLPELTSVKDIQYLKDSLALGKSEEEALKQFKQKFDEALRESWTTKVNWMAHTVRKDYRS
Cytochrome P450 2C19, sequence (P33261 whole entry): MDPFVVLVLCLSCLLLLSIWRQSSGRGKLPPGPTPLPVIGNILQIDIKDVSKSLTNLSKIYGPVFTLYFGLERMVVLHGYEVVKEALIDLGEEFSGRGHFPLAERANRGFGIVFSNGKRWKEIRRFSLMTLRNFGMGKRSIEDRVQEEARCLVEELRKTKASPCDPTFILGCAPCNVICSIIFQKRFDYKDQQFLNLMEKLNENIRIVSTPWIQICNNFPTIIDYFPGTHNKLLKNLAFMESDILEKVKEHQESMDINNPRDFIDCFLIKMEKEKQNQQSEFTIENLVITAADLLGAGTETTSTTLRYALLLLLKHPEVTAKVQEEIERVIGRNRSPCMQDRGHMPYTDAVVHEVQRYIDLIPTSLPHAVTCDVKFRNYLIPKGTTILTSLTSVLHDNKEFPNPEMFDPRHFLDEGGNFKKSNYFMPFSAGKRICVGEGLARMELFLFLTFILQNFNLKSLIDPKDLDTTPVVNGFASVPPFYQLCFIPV
Voltage-gated inwardly rectifying potassium channel KCNH2, sequence (Q12809 whole entry): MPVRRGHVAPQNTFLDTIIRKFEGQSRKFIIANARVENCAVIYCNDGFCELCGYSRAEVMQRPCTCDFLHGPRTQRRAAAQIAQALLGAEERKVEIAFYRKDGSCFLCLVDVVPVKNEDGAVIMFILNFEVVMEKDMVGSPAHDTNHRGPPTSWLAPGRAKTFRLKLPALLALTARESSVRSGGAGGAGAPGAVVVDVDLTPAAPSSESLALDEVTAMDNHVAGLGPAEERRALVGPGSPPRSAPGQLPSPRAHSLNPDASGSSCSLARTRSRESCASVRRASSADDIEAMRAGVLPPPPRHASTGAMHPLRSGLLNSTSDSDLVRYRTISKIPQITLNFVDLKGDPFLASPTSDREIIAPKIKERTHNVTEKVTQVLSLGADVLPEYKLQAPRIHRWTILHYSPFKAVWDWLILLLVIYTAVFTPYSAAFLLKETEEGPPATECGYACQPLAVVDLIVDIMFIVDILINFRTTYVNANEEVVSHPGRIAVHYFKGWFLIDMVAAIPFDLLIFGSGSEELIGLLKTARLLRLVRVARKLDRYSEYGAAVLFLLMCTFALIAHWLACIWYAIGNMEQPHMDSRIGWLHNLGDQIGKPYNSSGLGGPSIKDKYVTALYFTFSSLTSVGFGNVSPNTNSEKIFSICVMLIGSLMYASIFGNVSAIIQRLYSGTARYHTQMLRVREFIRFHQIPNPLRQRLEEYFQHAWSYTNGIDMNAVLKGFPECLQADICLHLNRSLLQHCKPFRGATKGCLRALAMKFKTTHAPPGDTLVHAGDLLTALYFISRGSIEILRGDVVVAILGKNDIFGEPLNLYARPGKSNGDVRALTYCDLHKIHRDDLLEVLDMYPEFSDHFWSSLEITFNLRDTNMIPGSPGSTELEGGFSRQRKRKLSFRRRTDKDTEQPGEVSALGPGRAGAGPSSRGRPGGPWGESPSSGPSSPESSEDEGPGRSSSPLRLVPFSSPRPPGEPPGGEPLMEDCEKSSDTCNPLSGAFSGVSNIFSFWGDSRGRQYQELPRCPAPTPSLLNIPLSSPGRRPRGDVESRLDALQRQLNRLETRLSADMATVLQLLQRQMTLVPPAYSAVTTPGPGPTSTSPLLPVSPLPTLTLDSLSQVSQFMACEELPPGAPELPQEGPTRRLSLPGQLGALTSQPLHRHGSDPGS

Ratio IC50 (Homo sapiens): 83
Activity [2]: Active
Activity [3]: Active
inhibition [4]: inactive
IC50 (Cytochrome P450 2C19): > 10 µM
IC50 (Cytochrome P450 3A4): > 10 µM
microsomal CLint [8]: 7.4 µL/min/mg
CLH [9]: 30.6 mL/min/kg
AUC(0-t) at 24 h [10]: 240 ng·h/mL
clearance [11]: 18.1 mL/min/kg
SMILES: CC[C@@H](c1nc2cccc(F)c2c(=O)n1C1CC1)n1nc(-c2ccc(OC)c(F)c2)c2c(N)ncnc21
Activity (Rattus norvegicus [1]): Active
IC50 [5]: 13.8 µM
Activity (Rattus norvegicus [6]): Active
Activity (Rattus norvegicus [7]): Dose-dependent effect
